Mdm2 MdmX PPI – human Mdm2/MdmX binding inhibition; 330,000 tested, 3% active; SaOS-2 split-luciferase Mdm2/MdmX complementation, luminescence; AID 485346; inhibition, % at 8 µM;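 active = inhibition of at least 50% at 8 µM in the primary screen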
Target sequence (O15151 whole entry, looked up): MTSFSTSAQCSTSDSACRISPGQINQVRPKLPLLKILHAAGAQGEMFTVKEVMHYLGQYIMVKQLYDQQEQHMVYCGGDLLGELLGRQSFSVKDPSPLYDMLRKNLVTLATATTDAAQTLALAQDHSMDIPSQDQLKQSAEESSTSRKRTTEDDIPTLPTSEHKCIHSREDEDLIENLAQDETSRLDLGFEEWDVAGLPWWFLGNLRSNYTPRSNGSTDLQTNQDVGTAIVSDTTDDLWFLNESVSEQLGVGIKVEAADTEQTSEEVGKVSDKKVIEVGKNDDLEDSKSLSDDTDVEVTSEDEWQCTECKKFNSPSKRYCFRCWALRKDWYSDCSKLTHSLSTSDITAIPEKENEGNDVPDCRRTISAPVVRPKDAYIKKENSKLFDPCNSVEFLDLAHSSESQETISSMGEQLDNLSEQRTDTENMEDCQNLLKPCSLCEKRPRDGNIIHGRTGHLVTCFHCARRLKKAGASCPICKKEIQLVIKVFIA
Target sequence (Q00987 whole entry, looked up): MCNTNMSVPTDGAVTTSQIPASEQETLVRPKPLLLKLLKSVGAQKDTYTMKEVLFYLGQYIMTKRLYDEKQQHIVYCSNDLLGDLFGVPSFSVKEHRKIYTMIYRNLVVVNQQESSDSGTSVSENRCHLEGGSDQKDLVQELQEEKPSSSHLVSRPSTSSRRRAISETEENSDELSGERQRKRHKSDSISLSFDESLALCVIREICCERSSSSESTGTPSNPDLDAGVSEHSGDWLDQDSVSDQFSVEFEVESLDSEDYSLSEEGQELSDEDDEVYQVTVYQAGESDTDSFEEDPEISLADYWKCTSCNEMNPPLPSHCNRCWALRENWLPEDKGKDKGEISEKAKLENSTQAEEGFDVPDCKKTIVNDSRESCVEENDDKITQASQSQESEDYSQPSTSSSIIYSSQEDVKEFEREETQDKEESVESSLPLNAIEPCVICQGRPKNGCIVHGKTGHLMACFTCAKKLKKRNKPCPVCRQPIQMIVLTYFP
UPR CHOP act – activators of apoptotic arm of unfolded protein response (CHOP) | activation, % at 10 µM | CHO-CHOP luciferase reporter, UPR activation, luminescence; percent of tunicamycin response over DMSO baseline | AID 449763 | 330,000 tested, 0.34% active;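 active = at 10 µM dose, activation of 40% or more, normalized to positive control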;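 note: 100% = tunicamycin at 10 µg/mL and 0% = DMSO alone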
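measured by = luciferase luminescence | assay system = CHO-CHOP cells, stable luciferase reporter of PERK-eIF2a-CHOP signalling | amount = 500 reporter cells seeded per well | timing = 6 h compound exposure at 37 °C after overnight seeding | controls = positive tunicamycin 10 µg/mL, negative DMSO alone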
Beta apoptosis – blocks beta cell apoptosis; protection from apoptosis, % (test concentration not listed); AID 435005; INS-1E cytokine-induced death, ATP luminescence, 48 h; percent of positive-control rescue, neutral wells zero; 300,000 tested, 0.8% active;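 active = Every replicate reaches about 75%, or at least half do and their mean reaches it too, limit read from the data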;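 note: 0% = cytokine-treated negative control wells and 100% = positive control rescue; higher means more ATP so stronger rescue from cytokine killing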
UPR XBP1 act – adaptive UPR (XBP1) activation. CHO-XBP1 luciferase reporter, IRE1-XBP1 UPR activation, luminescence; percent of tunicamycin response, DMSO as zero. 330,000 tested, 0.33% active. activation, % at 20 µM;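 active = versus positive control, 20 µM dose yields 30% or more activation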;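 note: 100% = tunicamycin at 10 µg/mL and 0% = DMSO only wells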
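Assay system: CHO-XBP1 luciferase reporter cells; Schedule: 6 h treatment, 37 °C; Detection: glow luminescence from Steady-Glo reagent; Benchmarks: high control tunicamycin 10 µg/mL final, low control DMSO vehicle only.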
SKKanGAS inh – inhibitors of SKKanGAS S. pyogenes growth in kanamycin (SK-promoter or general growth effect) | BacTiter-Glo, 6 h | inhibition, % at 7.5 µM | 300,000 tested, 1.3% active | AID 1662;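 active = mean replicate score, as percent of positive control median, at least 50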;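 note: strain carries kanamycin resistance gene driven by streptokinase promoter and grows in 40 µg/ml kanamycin; loss of luminescence reflects streptokinase promoter inhibition or plain growth inhibition; 0% = median of DMSO wells and 100% = positive control at its reference dose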
CSC inhib – cancer stem cell inhibition | inhibition, % at 7.5 µM | cancer stem cell-like cells viability, luminescence | 300,000 tested, 1.1% active | AID 2717; in the data active = inhibition above about 75%; tested in HMLE shEcad cells
* hit, by the source's call. Rows were chosen to be rich in hits. Some 4.8% of all compounds tested hit in one or more screens of this group.

For NC(=O)c1nsc(C(=O)N(CC(=O)NC2CCCCC2)Cc2ccc(F)cc2)c1N the results were Mdm2 MdmX PPI 3, UPR CHOP act 0, Beta apoptosis -1, UPR XBP1 act -5, SKKanGAS inh -4 and CSC inhib 8.
For COc1ccc(/C=C/C(=O)c2ccc(O)cc2)cc1COc1ccc(F)cc1 the results were Mdm2 MdmX PPI 46, UPR CHOP act 3, Beta apoptosis 8, UPR XBP1 act 0, SKKanGAS inh 14 and CSC inhib 97*.
`O=C(Nc1ccc(Cl)c(Cl)c1)c1ccccc1` gave Mdm2 MdmX PPI -167, UPR CHOP act 2, Beta apoptosis 3, UPR XBP1 act 1 and CSC inhib 11.
S=C1CCC(c2ccc(Br)cc2)=NN1c1ccccc1 was read as Mdm2 MdmX PPI 14, UPR CHOP act 2, Beta apoptosis 3, UPR XBP1 act 1, SKKanGAS inh 2 and CSC inhib 26.
COc1ccc(/C=C/C(=O)c2ccc3c(c2)OCO3)cc1OC was read as Mdm2 MdmX PPI 20, UPR CHOP act 6, Beta apoptosis -10, UPR XBP1 act 1 and CSC inhib 19.
`COc1ccc(-c2cc(C(F)(F)F)nc(NCc3cccs3)n2)cc1` gave Mdm2 MdmX PPI 17, UPR CHOP act 1, Beta apoptosis 3, UPR XBP1 act -1, SKKanGAS inh 74* and CSC inhib 39.
O=C(Nc1ccc([N+](=O)[O-])cc1)Nc1ccc(OC(F)F)c(Cl)c1 was read as Beta apoptosis 132* and CSC inhib 103*.
`Cc1c(C(=O)Nc2ccc3c(c2)OCCO3)sc2nc(-c3ccccc3)cn12` gave Mdm2 MdmX PPI 49, UPR CHOP act 5, Beta apoptosis 49, UPR XBP1 act 1, SKKanGAS inh 70* and CSC inhib -11.
For C=C1CCN([C@H](C(=O)NCc2ccccc2)C(C)C)S(=O)(=O)c2ccccc21 the results were Mdm2 MdmX PPI 4, UPR CHOP act -1, Beta apoptosis -4, UPR XBP1 act 3, SKKanGAS inh 3 and CSC inhib 8.
`Cn1c(C(=O)N2CCN(c3ccc(F)cc3)CC2)cc2ccccc21` gave Mdm2 MdmX PPI 11, UPR CHOP act 0, Beta apoptosis -4, UPR XBP1 act -2, SKKanGAS inh 9 and CSC inhib 15.
CC(=O)c1c2c3c(c(Br)ccc3n(C)c1=O)C(=O)c1ccccc1-2 was read as Mdm2 MdmX PPI 17, UPR CHOP act 0, Beta apoptosis 3, UPR XBP1 act 0, SKKanGAS inh 4 and CSC inhib -5.
CC1CCC2C(=O)N(c3ccc(NC4CCCCC4)c([N+](=O)[O-])c3)C(=O)C2C1 (stereo not given) was read as Mdm2 MdmX PPI -7, UPR CHOP act 1, Beta apoptosis -2, UPR XBP1 act -2, SKKanGAS inh -21 and CSC inhib 76*.
O=C(O)c1ccc(N/N=C/c2ccc(-c3cccc(Cl)c3)o2)cc1 was read as Mdm2 MdmX PPI -119, UPR CHOP act 3, Beta apoptosis -8, UPR XBP1 act 2, SKKanGAS inh 70* and CSC inhib 10.
CCN=C1S/C(=C\c2ccc(-c3cccc(C(=O)O)c3)o2)C(=O)N1CC was read as Mdm2 MdmX PPI 2, UPR CHOP act 4, Beta apoptosis -3, UPR XBP1 act 8, SKKanGAS inh 56* and CSC inhib 2.
Screening COc1cc(OC)c2c(-c3ccccc3)cc(=O)oc2c1C(CCN1CCN(c2ccccc2)CC1)c1ccc(N(C)C)cc1 (stereo not given) returned Mdm2 MdmX PPI 15, UPR CHOP act 2, Beta apoptosis 1, UPR XBP1 act 4, SKKanGAS inh 14 and CSC inhib -6.
For Cc1ccc(/C=C2\SC(=S)N(CC(=O)Nc3cccnc3)C2=O)cc1 the results were Mdm2 MdmX PPI 18, UPR CHOP act 0, Beta apoptosis -1, UPR XBP1 act -1, SKKanGAS inh 3 and CSC inhib 8.
